The values that follow come from ChEMBL document CHEMBL1158805, “Neurotoxic meroditerpenoids from the tropical marine brown alga Stypopodium flabelliforme” (J Nat Prod, 2005).

One may read the EC50 as the concentration needed to bring the measured effect to its halfway point.

Series [1] in a line: Increase in calcium influx in Sprague-Dawley rat CGN measured every 6 seconds for 24 mins by FLIPR assay. In kind it is functional. The procedure, abridged:
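Cerebellar granule neurons from 8-day-old Sprague-Dawley rat cerebella were used at 10-13 days in culture. Cells were loaded 1 h at 37 °C with 4 µM fluo-3 AM and 0.04% pluronic acid in Locke's buffer (pH 7.4), washed, then read by FLIPR (488 nm excitation, 500-560 nm emission). Baseline was read every 3 s for 1 min, readings stayed at 3 s for 2 min after addition, then every 6 s, 24 min total. Response was AUC (trapezoid rule); EC50 came from a logistic fit.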

Another series deals with Artemia salina. The series is described as follows: Toxicity in Artemia salina after 24 hrs. The format is organism-based. Conditions: in vivo; call rule not given here. In short, it runs like this: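 About 15 hatched Artemia salina per well in roughly 5 mL of artificial seawater, with sample added in 50 µL EtOH. Held 24 h at 28 °C, then live and dead shrimp counted. Run in duplicate.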
Series [2] can be described thus: Cytotoxicity against mouse Neuro2a cells after 48 hrs by MTT assay. The format is functional. To be noted: N2a, read-out: LC50 (the source's name). The procedure, abridged: (§1)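 Cells seeded at 6000/well in RPMI 1640 with 10% FBS. After 24 h, compound in DMSO, diluted in serum-free medium, was added (DMSO under 1% final). Viability was read by MTT reduction after 48 h, giving LC50.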
On the technique in general: Tetrazolium dyes change colour on reduction, which living cells bring about.

A further series deals with Neuro2a. The series can be described thus: Inhibition of voltage-gated sodium channel in mouse Neuro2a cells after 22 hrs. In kind it is cell-based.
Another series deals with NCI-H460. The series can be described thus: Cytotoxicity against human NCI-H460 cells after 48 hrs by MTT assay. The format is functional. Conditions: NCI-H460, 48 h, read-out: LC50 (the source's name). In short, it runs like this:
as §1

The nature of series [3]: Cytotoxicity against Sprague-Dawley rat CGN assessed as LDH efflux after 2 hrs in presence of tetrodotoxin. In kind it is ADME.
Series [4] can be described thus: Cytotoxicity against Sprague-Dawley rat CGN assessed as LDH efflux after 2 hrs. Conditions: CGN (primary cells from Sprague-Dawley rat), read-out: LC50. In short, it runs like this:
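Primary cerebellar granule neurons from 8-day-old Sprague-Dawley rats in BME with 25 mM KCl, 10 µM cytosine arabinoside added after 18-24 h, used at 10-13 days in culture. Washed into Locke's buffer (pH 7.4, 1% DMSO) and exposed to compound (1-100 µM) for 2 h at 22 °C. LDH released to medium assayed. Logistic fit of concentration-response; triplicate, repeated twice.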

For `C[C@H]1CC[C@@H]2[C@@]3(C)CC[C@H](O)C(C)(C)[C@@H]3CC[C@@]2(C)[C@]12Cc1c(O)c(O)cc(C=O)c1O2`, in series [1], the EC50 stood at 100 µM.
In the series with Artemia salina, `Cc1cc(O)cc2c1O[C@]1(C)CC[C@@H]3[C@](C)(CC[C@H]4C(C)(C)[C@@H](O)CC[C@]34C)[C@H]1C2` had an LC90 of 24 µM. The results for the CC50 (in series [2]; in the series on NCI-H460) were 2 µM and 24 µM, respectively. In the series on Neuro2a, this molecule showed an Activity of 0.7 µM.
With `CC1=CC(=O)C2=C(C[C@H]3[C@@]4(C)CC[C@H]5C(C)(C)[C@@H](O)CC[C@@]5(C)[C@H]4CC[C@]23C)C1=O` [FLABELLINONE], the figures for the CC50 (in series [2]; in the series with NCI-H460) were 2 µM and 14 µM, respectively. Besides, the Activity in the series on Neuro2a came out at 7 µM.
For the molecule `CC1=CC(=O)C(=O)C2=C1O[C@@]1(C2)[C@@H](C)CC[C@@H]2[C@@]3(C)CC[C@H](O)C(C)(C)C3CC[C@]21C` (stereo partly specified) [STYPOLDIONE], the EC50 in series [1] was 27.8 µM. In series [3], the result was Active. For the same molecule, the CC50 at 2 h in series [4] worked out at 37.4 µM.
In the case of `COc1c(C)cc(O)c2c1C[C@H]1[C@@]3(C)CC[C@H]4C(C)(C)[C@@H](O)CC[C@@]4(C)[C@H]3CC[C@]21C` [FLABELLINOL], the CC50 in series [2] worked out at 2 µM; in the series on NCI-H460 it was 9 µM. In addition, the Activity in the series with Neuro2a was 2 µM.
`COC1=CC(C)=C2O[C@@]3(CC2(OO)C1=O)[C@@H](O)CC[C@@H]1[C@@]2(C)CC[C@H](O)C(C)(C)[C@@H]2CC[C@]13C` (stereo partly specified) [STYPOHYDROPEROXIDE]: the CC50 in series [2] was greater than 21 µM; in the series on NCI-H460, greater than 25 µM.
